Assay results from ChEMBL document CHEMBL3867454, “Corallocins A-C, Nerve Growth and Brain-Derived Neurotrophic Factor Inducing Metabolites from the Mushroom Hericium coralloides” (J Nat Prod, 2016).
Values after ≈ are worked out from the molar mass of the structure shown. Active and inactive are the calls of the source. No cut-off for these calls is given here.

Tests used:
[1] = Upregulation of NGF expression in human 1321N1 cells at 68.9 uM measured after 6 hrs by semiquantitative RT-PCR analysis relative to DMSO-control; type: functional, cell-based
Outline: (§1)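 1321N1 astrocytes were grown to confluence on 3.5 cm plates and switched to serum-free DMEM 24 h before compound addition. Primers were specific for GAPDH, NGF (189 bp) and BDNF (101 bp). PCR programs: GAPDH 20 cycles at 60 °C annealing; NGF 30 cycles at 61 °C; BDNF 30 cycles at 58 °C. Products were run on 1% or 2% agarose, with GAPDH as loading control and identity confirmed by sequencing. n = 3 independent experiments.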

[2] = Cytotoxicity against HUVEC measured after 5 days by MTT assay; type: functional, cell-based; settings: Homo sapiens, 120 h
[3] = Cytotoxicity against human KB-3-1cells measured after 5 days by MTT assay; type: functional, cell-based; settings: KB 3-1, 120 h
Outline: (§2)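 Compounds added from 30 μg/mL methanol stocks by serial dilution in 96-well plates. L929 was cultured in DMEM, MCF-7 and KB-3-1 in RPMI-1640, all with 10% FCS, 5% CO2, 37 °C, 5 days. Methanol was the negative control and epothilone A the positive control. IC50 values were derived from the dilution series.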

[4] = Cytotoxicity against mouse L929 cells measured after 5 days by MTT assay; type: functional, cell-based; settings: L929, 120 h; outline: as §2
[5] = Cytotoxicity against human MCF7 cells measured after 5 days by MTT assay; type: functional, cell-based; settings: MCF7, 120 h; outline: as §2
[6] = Antifungal activity against Mucor plumbeus MUCL 49355 measured after 20 to 24 hrs by serial dilution assay; type: functional
[7] = system: 1321N1 (Homo sapiens); assay: Cytotoxicity against human 1321N1 cells assessed as induction of cell death measured after 24 hrs; settings: pooled result: one value given for 2 cell lines, strains, targets or settings
[8] = Increase in BDNF expression in human 1321N1 cells at 68.9 uM measured after 6 hrs by semiquantitative RT-PCR analysis relative to DMSO-control; type: functional; outline: as §1
[9] = system: 1321-N1; assay: Induction of NGF secretion in human 1321N1 cells at 19.6 uM after 48 hrs; type: functional, cell-based
[10] = Upregulation of NGF expression in human 1321N1 cells at 57.8 uM measured after 6 hrs by semiquantitative RT-PCR analysis relative to DMSO-control; type: functional, cell-based; outline: as §1
[11] = system: 1321-N1; assay: Induction of NGF secretion in human 1321N1 cells at 57.8 uM after 48 hrs; type: functional, cell-based
[12] = system: PC-12; assay: Intrinsic neurotrophic activity in rat PC12 cells in conditioned 1321N1 culture medium assessed as neurite outgrowth at 57.8 uM measured after 48 hrs by light microscopy method; type: functional, cell-based
[13] = Upregulation of NGF expression in human 1321N1 cells at 19.6 uM measured after 6 hrs by semiquantitative RT-PCR analysis relative to DMSO-control; type: functional, cell-based; outline: as §1
[14] = system: PC-12; assay: Intrinsic neurotrophic activity in rat PC12 cells in conditioned 1321N1 culture medium assessed as neurite outgrowth at 19.6 uM measured after 48 hrs by light microscopy method; type: functional, cell-based
[15] = Increase in BDNF expression in human 1321N1 cells at 19.6 uM measured after 6 hrs by semiquantitative RT-PCR analysis relative to DMSO-control; type: functional; outline: as §1

SMILES: COc1cc2c(c(O)c1C/C=C(\C)CCC=C(C)C)CN(CCc1ccc(O)cc1)C2=O
- fold change (FC) [1]: 2
- IC50 [2]: 2.1 µM
- IC50 [3]: 11.5 µM
- IC50 [4]: 14.7 µM
- IC50 [5]: 9.2 µM
- MIC [6]: 57.4 µM (≈ 25 µg/mL)
- MNTC at 24 h [7]: 68.9 µM
- fold change (FC) [8]: 1.5

SMILES: COc1cc2c(c(O)c1C/C=C(\C)CC/C=C(\C)C(=O)O)COC2=O
- MNTC at 24 h [7]: 57.8 µM
- Activity [9]: Active
- fold change (FC) [10]: 3
- Activity [11]: Active
- Activity [12]: Active

SMILES: COc1cc2c(c(O)c1C/C=C(\C)CCC=C(C)C)CN(CCc1c[nH]c3ccccc13)C2=O
- fold change (FC) [13]: 5
- MNTC at 24 h [7]: 19.6 µM
- Activity [9]: Active
- Activity [11]: Active
- Activity [14]: Active
- fold change (FC) [15]: 1.9
